Each structure is given as a SMILES string. In brackets after ≈: the same amount, converted by molar mass. Activity calls are given as the source filed them. The calls are words filed in the database; no cut-off is given here. Where only a bound is given, the exact number is not on record here.

The subject of assay [1] is Bacillus subtilis. As to the kind of experiment: Antibacterial activity against penicillin-susceptible Bacillus subtilis ATCC 9372 incubated for 24 hrs by tube-dilution method. The following applies: ATCC 9372, 24 h. It is filed as functional. The method in brief: (§1)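 MIC by tube dilution per NCCLS; B. subtilis ATCC9372, E. coli ATCC25922, P. aeruginosa ATCC27853 and S. aureus ATCC25923 are penicillin-susceptible strains.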

Assay [2] has as its system Escherichia coli. Briefly: Antibacterial activity against penicillin-susceptible Escherichia coli ATCC 25922 incubated for 24 hrs by tube-dilution method. The assay is classed as functional. The settings on record: ATCC 25922, 24 h. The method in brief:
as §1

Assay [3] deals with Pseudomonas aeruginosa. As to the kind of experiment: Antibacterial activity against penicillin-susceptible Pseudomonas aeruginosa ATCC 27853 incubated for 24 hrs by tube-dilution method. The assay is classed as functional. The following applies: ATCC 27853, 24 h. The method in brief:
as §1

Assay [4] has as its system Staphylococcus aureus. As to the kind of experiment: Antibacterial activity against penicillin-susceptible Staphylococcus aureus ATCC 25923 incubated for 24 hrs by tube-dilution method. It is filed as functional. The settings on record: ATCC 25923, 24 h. The method in brief: as §1
Assay [5] deals with Staphylococcus aureus. Briefly: Antibacterial activity against […] Staphylococcus aureus ATCC 29213 incubated for 24 hrs by tube-dilution method. It is filed as functional. The settings on record: ATCC 29213, 24 h. The method in brief:
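Broth tube-dilution MIC run as NCCLS recommends, against the […] S. aureus strain ATCC29213.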

The test system of assay [6] is Staphylococcus aureus. As to the kind of experiment: Antibacterial activity against penicillin-resistant Staphylococcus aureus clinical isolates incubated for 24 hrs by tube-dilution method. It is filed as functional.
Assay [7] relates to Staphylococcus epidermidis. Briefly: Antibacterial activity against penicillin-resistant Staphylococcus epidermidis clinical isolates incubated for 24 hrs by tube-dilution method. The assay is classed as functional.
The test system of assay [8] is Streptococcus pyogenes. As to the kind of experiment: Antibacterial activity against penicillin-susceptible Streptococcus pyogenes clinical isolates incubated for 24 hrs by tube-dilution method. It is filed as functional.
The test system of assay [9] is Streptococcus pyogenes. As to the kind of experiment: Antibacterial activity against penicillin-resistant Streptococcus pyogenes clinical isolates incubated for 24 hrs by tube-dilution method. It is filed as functional.
In assay [10] the test system is Bacillus subtilis. Briefly: Inhibition of FtsZ in penicillin-susceptible Bacillus subtilis ATCC 9372 assessed as lowest drug concentration causing inhibition of cell division incubated for 5 hrs by phase-contrast light microscopy. The method in brief:
(§2)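 Cell division inhibition judged from bacterial cell morphology under phase-contrast light microscopy, scored as lowest concentration altering division; penicillin-susceptible strains B. subtilis ATCC9372, E. coli ATCC25922, P. aeruginosa ATCC27853, S. aureus ATCC25923.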

The test system of assay [11] is Escherichia coli. As to the kind of experiment: Inhibition of FtsZ in penicillin-susceptible Escherichia coli ATCC 25922 assessed as lowest drug concentration causing inhibition of cell division incubated for 5 hrs by phase-contrast light microscopy. The method in brief: as §2
Assay [12] deals with Pseudomonas aeruginosa. Briefly: Inhibition of FtsZ in penicillin-susceptible Pseudomonas aeruginosa ATCC 27853 assessed as lowest drug concentration causing inhibition of cell division incubated for 5 hrs by phase-contrast light microscopy. The method in brief:
as §2

Assay [13] concerns Staphylococcus aureus. Briefly: Inhibition of FtsZ in penicillin-susceptible Staphylococcus aureus ATCC 25923 assessed as lowest drug concentration causing inhibition of cell division incubated for 5 hrs by phase-contrast light microscopy. The method in brief:
as §2

For the next assay, the species on record is Sus scrofa. As to the kind of experiment: Induction of porcine tubulin polymerisation at 2 times MIC for penicillin-resistant Staphylococcus aureus by fluorescence microscopy. The method in brief: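 Polymerisation of mammalian tubulin measured with a commercial tubulin assay kit, read by fluorescence of the kit reporter, with paclitaxel as the positive control for enhanced polymerisation.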

For `Cc1onc(-c2ccccc2)c1C(=O)N[C@@H]1C(=O)N2[C@@H]1SC(C)(C)[C@@H]2C(=O)[O-].[Na+]`, the MIC in the assay on Bacillus subtilis [1] is 8 µg/mL; against Escherichia coli [2] it was 128 µg/mL; against Pseudomonas aeruginosa [3], 128 µg/mL; in the assay with Staphylococcus aureus [4], 8 µg/mL; with Staphylococcus aureus [5], 128 µg/mL; in the assay with Staphylococcus aureus [6], greater than 128 µg/mL. Moreover, the results for the MIC (in assay [7]; in the assay with Streptococcus pyogenes [8]; with Streptococcus pyogenes [9]) were 8 µg/mL, 1 µg/mL and 2 µg/mL, respectively.
Turning to `COc1ccc2c(c1)c1ccccc1c[n+]2C.[Cl-]`, the MIC against Bacillus subtilis [1] was 8 µg/mL; against Escherichia coli [2] it was greater than 128 µg/mL; with Pseudomonas aeruginosa [3] it was greater than 128 µg/mL; in the assay on Staphylococcus aureus [4], greater than 128 µg/mL; with Staphylococcus aureus [5] it was 128 µg/mL; in the assay on Staphylococcus aureus [6], 8 µg/mL. The MIC in assay [7] is 64 µg/mL; with Streptococcus pyogenes [8], 8 µg/mL; against Streptococcus pyogenes [9] it was 16 µg/mL; in the assay with Bacillus subtilis [10], 8 µg/mL; in the assay on Escherichia coli [11] it was greater than 128 µg/mL; with Pseudomonas aeruginosa [12] it was greater than 128 µg/mL. Further, the MIC in the assay with Staphylococcus aureus [13] was greater than 128 µg/mL. The outcome in the assay filed under Sus scrofa was inactive.
Regarding `COc1cccc2c3ccccc3c[n+](C)c12.[Cl-]`, the MIC in the assay with Bacillus subtilis [1] is 8 µg/mL; in the assay with Escherichia coli [2] it was greater than 128 µg/mL; against Pseudomonas aeruginosa [3] it was greater than 128 µg/mL; against Staphylococcus aureus [4], greater than 128 µg/mL; against Staphylococcus aureus [5], greater than 128 µg/mL; against Staphylococcus aureus [6] it was 16 µg/mL. The MIC in [7] was 128 µg/mL; in the assay on Streptococcus pyogenes [8] it was 16 µg/mL; against Streptococcus pyogenes [9], 16 µg/mL; with Bacillus subtilis [10] it was 8 µg/mL; in the assay on Escherichia coli [11] it was greater than 128 µg/mL; in the assay with Pseudomonas aeruginosa [12], greater than 128 µg/mL. The MIC with Staphylococcus aureus [13] was greater than 128 µg/mL. Further, the outcome in the assay listed under Sus scrofa was inactive.
Take `C[n+]1cc2ccccc2c2cc(F)ccc21.[Cl-]`: the MIC was 16 µg/mL with Bacillus subtilis [1]; greater than 128 µg/mL with Escherichia coli [2]; 128 µg/mL against Pseudomonas aeruginosa [3]; greater than 128 µg/mL with Staphylococcus aureus [4]; greater than 128 µg/mL against Staphylococcus aureus [5]; 32 µg/mL against Staphylococcus aureus [6]. For the same compound, the MIC in assay [7] was greater than 128 µg/mL; against Streptococcus pyogenes [8], 32 µg/mL; against Streptococcus pyogenes [9], 32 µg/mL; in the assay on Bacillus subtilis [10], 16 µg/mL; in the assay on Escherichia coli [11], greater than 128 µg/mL; with Pseudomonas aeruginosa [12], 128 µg/mL. Moreover, in the assay on Staphylococcus aureus [13], the MIC is greater than 128 µg/mL. The result in the assay filed under Sus scrofa was inactive.
For `CCCCc1ccc2c(c1)c1ccccc1c[n+]2C.[Cl-]`, the MIC against Bacillus subtilis [1] was 4 µg/mL; against Escherichia coli [2] it was greater than 128 µg/mL; against Pseudomonas aeruginosa [3], greater than 128 µg/mL; in the assay on Staphylococcus aureus [4], 64 µg/mL; against Staphylococcus aureus [5], greater than 128 µg/mL; against Staphylococcus aureus [6], 8 µg/mL. Moreover, the MIC is greater than 128 µg/mL in assay [7]; 8 µg/mL against Streptococcus pyogenes [8]; 8 µg/mL in the assay on Streptococcus pyogenes [9]; 4 µg/mL with Bacillus subtilis [10]; 128 µg/mL with Escherichia coli [11]; greater than 128 µg/mL in the assay with Pseudomonas aeruginosa [12]. The MIC in the assay on Staphylococcus aureus [13] was 64 µg/mL. The result in the assay filed under Sus scrofa was inactive.
`O=C(O)c1cn(C2CC2)c2cc(N3CCNCC3)c(F)cc2c1=O` [CIPROFLOXACIN]: the results for the MIC in the assay with Bacillus subtilis [1], in the assay with Staphylococcus aureus [4] and against Staphylococcus aureus [5] were 8 µg/mL (≈ 24.1 µM), 32 µg/mL (≈ 96.6 µM) and 4 µg/mL (≈ 12.1 µM), respectively.
As for `C[n+]1cc2ccccc2c2cc(C(F)(F)F)ccc21.[Cl-]`, the MIC in the assay on Bacillus subtilis [1] was 128 µg/mL; in the assay with Escherichia coli [2], greater than 128 µg/mL; against Pseudomonas aeruginosa [3], greater than 128 µg/mL; in the assay on Staphylococcus aureus [4], 128 µg/mL; against Staphylococcus aureus [5], greater than 128 µg/mL; with Staphylococcus aureus [6], 128 µg/mL. Moreover, the MIC in assay [7] is 128 µg/mL; against Streptococcus pyogenes [8], 128 µg/mL; against Streptococcus pyogenes [9] it was 128 µg/mL; with Bacillus subtilis [10], 64 µg/mL; in the assay on Escherichia coli [11] it was greater than 128 µg/mL; in the assay on Pseudomonas aeruginosa [12], greater than 128 µg/mL. In the assay on Staphylococcus aureus [13], the MIC was found to be 128 µg/mL. In the assay listed under Sus scrofa, the outcome was inactive.

Source of the values: ChEMBL document CHEMBL4052686, “Synthesis and antibacterial activity of 5-methylphenanthridium derivatives as FtsZ inhibitors” (2017).
